Screens deposited in PubChem by several laboratories.
UBC13 polyUb = UBC13 polyubiquitin chain formation inhibitors, primary screen, biochemical, TR-FRET, uHTS; AID 485273, 2010; hit rate 0.47% among 330,000; Ubiquitin-conjugating enzyme E2 N (Homo sapiens), P61088; inhibition, % at 20 µM; in the data active = inhibition above about 45%, passing the limit was not always enough
Target sequence (P61088 whole entry, looked up): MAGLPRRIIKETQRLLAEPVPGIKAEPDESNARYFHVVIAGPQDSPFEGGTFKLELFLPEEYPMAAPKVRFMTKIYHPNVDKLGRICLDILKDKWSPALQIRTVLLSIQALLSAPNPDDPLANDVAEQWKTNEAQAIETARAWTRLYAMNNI
EBNA-1 inh = EBNA-1 DNA-binding inhibitors, primary screen, biochemical, fluorescence polarization; inhibition, % at 14.8 µM; hit rate 0.34% among 300,000; AID 1950, 2009; in the data active = inhibition above about 28%
Apaf-1 inh = inhibitors of human Apaf-1 apoptosome, primary screen, biochemical, DEVD-Rh110 fluorescence, uHTS; AID 489030, 2010; reconstituted apoptosome caspase-3 activity; Apoptotic protease-activating factor 1 (Homo sapiens), O14727; inhibition, % at 20 µM; hit rate 0.71% among 330,000; active = inhibition of at least 40% at 20 µM;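 note: plate controls were DMSO wells for no effect and DEVD-CHO caspase inhibitor wells for full effect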
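Material: reconstituted apoptosome with Apaf-1, cytochrome c, caspase-9, procaspase-3, dATP; medium: pH 7.5 Hepes buffer with CHAPS, BSA, DTT; also added: cytochrome c and DEVD-Rh110 substrate; timing: 30 min plus 50 min, RT; signal: Rh110 fluorescence intensity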
PREPL inh = PREPL enzyme inhibitors, primary screen, biochemical, fluorescence polarization; Prolyl endopeptidase-like (Homo sapiens), Q4J6C6; AID 2751, 2010; inhibition, % at 5.96 µM; hit rate 0.68% among 320,000; recombinant PREPL, fluorescence polarization activity-based probe; in the data active = inhibition above about 43%;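 note: 0% = enzyme with DMSO and 100% = wells lacking enzyme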
ZTA DNA inh = counter-screen for EBNA-1 inhibitors: inhibitors of Epstein-Barr virus ZTA. P03206. ZTA-DNA binding, fluorescence polarization. inhibition, % at 11 µM. hit rate 0.15% among 320,000. AID 2234; in the data active = inhibition above about 33%
Target sequence (P03206 whole entry, looked up): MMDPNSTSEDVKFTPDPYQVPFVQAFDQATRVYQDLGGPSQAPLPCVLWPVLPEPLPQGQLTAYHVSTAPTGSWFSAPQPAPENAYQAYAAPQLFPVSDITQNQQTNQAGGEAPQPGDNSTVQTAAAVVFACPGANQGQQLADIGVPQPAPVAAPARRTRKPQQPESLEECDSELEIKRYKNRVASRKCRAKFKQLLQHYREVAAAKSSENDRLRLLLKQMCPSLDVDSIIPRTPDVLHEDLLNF
EBNA-1 confirm = EBNA-1 DNA-binding inhibitors, retest, confirmation, biochemical, fluorescence polarization, triplicate; hit rate 35% among 830; inhibition, % at 14.8 µM; Recombinant EBNA-1 DBD, Cy5-DNA fluorescence polarization; shares compounds with EBNA-1 inh;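 active = mean inhibition across replicates above a set limit taken from the earlier primary screen, cut at about 28% in these data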;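 note: plate controls were EBNA-1 protein with DMSO for no effect and wells lacking EBNA-1 for full effect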
ZTA DNA inh trip = EBV Zta DNA binding inhibitors, counter-screen for EBNA-1 inhibitor project, biochemical, fluorescence polarization, triplicate. shares compounds with EBNA-1 inh. Zta-ZRE DNA binding, Cy5 fluorescence polarization. inhibition, % at 11.1 µM. 830 tested, under 10 active. AID 2328, 2010;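 active = mean inhibition over triplicates above a set limit taken from the primary EBNA-1 screen, cut at about 37% in these data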;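 note: purified full length Zta protein with Cy5 labeled ZRE DNA probe; 0% = Zta with DMSO and 100% = wells lacking Zta protein; inhibitors lower polarization by freeing the labeled DNA probe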
Starred values were filed as active, the others as inactive; . = no result shown; + = active, no number. Sampled rows, rich in hits. Any-hit rate of the full collection: about 1.7%.

SMILES	UBC13 polyUb	EBNA-1 inh	Apaf-1 inh	PREPL inh	ZTA DNA inh	EBNA-1 confirm	ZTA DNA inh trip
O=C1Nc2cc(C(=O)NCCN3CCCCCC3)ccc2S/C1=C\c1ccccc1	36.4	-10.3	23.1	-13.2	16.7	.	.
CCOC(=O)c1c(C)oc2ccc(O)c(CN(C)C)c12	5.6	8.0	-0.1	8.7	-11.6	.	.
O=c1cc(-c2ccc(O)c(-c3c(O)cc(O)c4c(=O)cc(-c5ccc(O)cc5)oc34)c2)oc2cc(O)cc(O)c12	-39.1	33.6*	-12.9	41.1	2.5	29.2*	19.9
Cc1cccnc1NC(=O)C1CC(=O)N(c2ccc3c(c2)OCCO3)C1 (stereo not given)	3.1	4.1	0.3	-4.0	10.2	.	.
CCOC(=O)c1nn(-c2ccc(F)cc2)c2nc(Nc3ccccc3)cc(=O)n12	12.9	-7.0	10.8	-0.7	-5.3	.	.
C=CCNC(=S)Nc1c(C(=O)OC)[nH]c2cc(OC)ccc12	-5.2	28.5*	-25.0	10.7	15.3	6.9	1.5
O=C(O)c1nn(-c2ccc(F)cc2)ccc1=O	-0.5	4.2	6.1	17.4	3.8	.	.
COc1ccc2c(c1O)-c1ccccc1CCN(C)C2	4.4	-7.4	8.6	2.6	-8.8	.	.
Cc1ccc(C2(C)NC(=O)N(CCOc3ccccc3)C2=O)cc1 (stereo not given)	5.2	5.4	-6.7	-21.9	7.4	.	.
CCN(CC(=O)Nc1ccccc1OC)C(=O)c1cc(-c2ccccc2)nn1-c1ccccc1	2.1	44.9*	11.4	0.9	1.6	-5.8	-10.6
CS(=O)(=O)N(CC(=O)N/N=C/c1ccc(OCC(=O)N2CCOCC2)cc1)c1ccccc1Cl	3.1	35.6*	-0.3	-16.6	-16.6	-0.6	-5.0
Nc1cccc2nc3ccccc3cc12	-15.8	2.9	-3.1	-3.7	-8.4	.	.
COc1cc(OC)c(/C=C2\SC(=O)N(CC(=O)Nc3ccccc3F)C2=O)c(OC)c1	-2.9	95.8*	-10.2	0.2	-4.9	67.0*	-0.7
COc1ccc(NC(=S)Nc2cc(C)[nH]n2)cc1Cl	-2.5	-7.0	-13.7	2.0	-3.3	.	.
CC(=O)c1sc(NC(=O)c2cc(=O)c3ccccc3o2)nc1C	-11.9	-6.2	2.3	0.9	-9.9	.	.
N#Cc1c2c(c(Nc3ccc(O)cc3)n3c1nc1ccccc13)CCC2	4.7	39.2*	-6.2	7.0	-3.2	15.0	0.4
CCc1nnc(NC(=O)CSc2ccc(-c3nc4ccccc4[nH]3)cn2)s1	4.0	58.3*	-13.6	-1.7	13.8	53.4*	0.0
O=c1cc(-c2ccc(O)c(O)c2)oc2cc(O)cc(O)c12	28.0	-5.4	7.6	19.8	10.1	.	.
COCCNC(=O)c1ccc(-n2c(SCc3cc(F)ccc3F)nc3ccccc3c2=O)cc1	7.3	39.6*	-8.1	1.1	-8.0	9.3	-4.5
Cc1ccc(OCC(=O)Nc2ccc(S(=O)(=O)Nc3ccccn3)cc2)cc1C	0.9	42.8*	0.1	-2.9	-1.1	-1.3	10.7
COc1ccc(C(=O)Nc2ccccc2C(=O)NC(Cc2ccc(O)cc2)C(=O)NNC(=O)c2ccccc2)cc1 (stereo not given)	0.8	82.4*	10.4	10.7	-16.3	-8.5	-10.1
O=C(Cn1nc(-c2ccc3c(c2)OCCO3)ccc1=O)Nc1cccc(NC(=O)c2ccccn2)c1	26.1	40.8*	-9.3	-27.2	0.6	43.4*	12.3
CCc1cccc(OCC(=O)Nc2ccc(S(=O)(=O)Nc3ccccn3)cc2)c1	6.3	-2.8	-4.3	-2.0	5.3	.	.
Cc1cccc(N2CCN(C(=O)c3cc4c(=O)n(C)c5ccccc5c4n3C)CC2)c1C	-1.2	1.6	17.0	11.2	6.7	.	.
CCn1c(CNC(=O)C23CC4CC(CC(C4)C2)C3)nnc1SCC(=O)Nc1nnc(C)s1	-5.0	42.4*	5.8	5.0	6.8	-3.0	4.4
SMILES	UBC13 polyUb	EBNA-1 inh	Apaf-1 inh	PREPL inh	ZTA DNA inh	EBNA-1 confirm	ZTA DNA inh trip
CN(C)S(=O)(=O)c1ccc2nnn(OCC(=O)NC34CC5CC(CC(C5)C3)C4)c2c1	5.8	5.8	5.1	-5.9	-5.5	.	.
O=C1c2ccccc2NC2CCCCC12 (stereo not given)	0.5	-2.8	-18.0	-3.2	1.9	.	.
Cc1ccc2cccc(NC(=S)NC(=O)c3ccnn3C)c2n1	6.2	39.9*	18.4	-4.5	-21.4	32.1*	5.1
COc1ccc(C2C(C(=O)NCCN3CCOCC3)c3ccccc3C(=O)N2C2CCCCC2)cc1 (stereo not given)	-6.4	9.0	10.2	3.6	2.1	.	.
COC(=O)c1[nH]c2cc(OC)ccc2c1NC(=O)c1c(F)cccc1F	3.2	-1.4	-25.3	-7.5	4.2	.	.
COCCCNC(=O)c1ccccc1Oc1ccccc1	6.3	-2.4	-21.1	3.6	-14.1	.	.
CCCN(CC(=O)Nc1ccc(C(N)=O)cc1)CC(=O)Nc1ccc(Cl)cc1Cl	-1.3	28.7*	-2.3	-108.9	-0.2	10.2	6.8
O=C(Nc1ccc(-c2nc3ccccc3o2)cc1)c1ccc(N2C(=O)C3C4C=CC(C4)C3C2=O)cc1 (stereo not given)	7.5	102.7*	-5.1	-2.2	27.6	112.0*	17.0
CC(C)C(=O)Nc1cccc(C(=O)OCC(=O)c2ccc(Cl)cc2Cl)c1	-18.7	41.0*	9.6	15.1	4.0	79.2*	7.8
Cc1cc(C)nc(SCC(=O)n2c3c(c4ccccc42)CCCC3)n1	11.2	10.1	-2.9	-3.3	-3.9	.	.
CCCCN1C(N)=NC[C@@H]1C(C)O (stereo not given in full)	-1.2	-2.7	-4.4	-2.1	-10.4	.	.
O=C(NCc1ccc(F)cc1)C1CCCN(S(=O)(=O)c2cccc3nsnc23)C1 (stereo not given)	0.9	-14.0	-15.6	-9.8	-2.8	.	.
COc1cc(/C=C2\SC(=O)N(CC(=O)Nc3ccccc3F)C2=O)cc(Cl)c1O	-77.7	-0.2	-0.1	-9.3	3.2	.	.
COCCn1cnnc1SCC(=O)Nc1cc(OC)c([N+](=O)[O-])cc1C	3.2	+	1.6	5.8	19.9	-2.7	-5.4
CCCCN(CC(=O)NC1CC1)S(=O)(=O)c1ccc(OCC)cc1	-9.1	.	4.7	1.9	-2.2	.	.
CN(Cc1ccccc1)S(=O)(=O)c1ccc(Cl)c(C(=O)NCc2ccc3c(c2)OCO3)c1	-9.6	37.3*	19.8	-10.4	10.0	-7.8	4.2
Cc1ccc(C(=O)Nc2nn(C)c3cccc(F)c23)cc1	4.4	7.2	-9.3	1.1	1.4	.	.
CCCn1cc(NC(=O)C2CC(c3cccc(Br)c3)=NO2)cn1 (stereo not given)	-3.3	-16.6	2.2	6.9	-5.0	.	.
